Source: ChEMBL document CHEMBL1124672, “A minor modification of residue 1 in potent vasopressin antagonists dramatically reduces agonist activity” (J Med Chem, 1989)
Numbered stars: 1 amine (or outer) side, 2 acyl side, 3 side chain; on linkers, the order of the positions; unused ones are H or OH. Bridge positions count the residues as written; N and C are the ends. Square brackets hold non-standard residues; d marks the D form. Peptide text beside a SMILES is read from it. X1 = O=C(CC1(S[*:2])CCCCC1)[*:1]

Key:
[1] = Compound was evaluated for inhibition of vasopressin-stimulated adenylate cyclase in human medullary preparation
In short: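 Human renal medullary tissue; inhibition of vasopressin-stimulated adenylate cyclase, reported as inhibition constant Ki.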

[2] = system: Canis familiaris; assay: Compound was tested for the maximum urine osmolality with a dose of 100 ug/kg compound in dog.; type: ADME, organism-based, Canis lupus familiaris; details: in vivo, 0.1 mg/kg
In short: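 Adult female mongrel dogs, lightly restrained supine, food withheld 18 h, water-loaded (tap water 5% body weight by gavage). 3% dextrose infused intravenously until Uosm below 70 mOsm/kg H2O, then matched to urine output. After 20 min baseline, indomethacin 2 mg/kg load + 3 mg/kg per h for 20 min, then single i.v. bolus 100 µg/kg or vehicle. Uosm by freezing point depression, every 10 min for 3 h; maximum Uosm, mean ±SE.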

[3] = system: Rattus norvegicus; assay: Effective dose of compound required to lower urine osmolality to 300 mOsm/kg H2O in rat; type: functional
In short: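 Hydropenic rat model. ED300 (µg/kg) is the dose reducing urine osmolality from hydropenic levels to plasma osmolality level, 300 mOsm/kg H2O.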

[4] = system: Vasopressin V2 receptor (Sus scrofa); assay: Binding affinity of compound towards Vasopressin receptor by binding [3H]LVP to pig renal medullary preparation; details: Renal medulla
[5] = system: Canis familiaris; assay: Compound was tested for the maximum urine osmolality with a dose of 100 ug/kg compound in dog; type: ADME, organism-based, Canis lupus familiaris; details: in vivo, 0.1 mg/kg
In short: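 Adult female mongrel dogs, fasted 18 h with water allowed, hydrated orally with tap water (5% body weight), bladder-catheterized. 3% dextrose iv to baseline water diuresis (Uosm <70 mOsm/kg H2O). Indomethacin 2 mg/kg load + 3 mg/kg per h. Single iv bolus of 100 µg/kg peptide or vehicle. Uosm by freezing point depression every 10 min for 3 h; maximum value, mean ±SE.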

**Q.** Which results are given for CCOc1ccc(C[C@H]2NC(=O)CC3(CCCCC3)SSC[C@@H](C(=O)N3CCC[C@H]3C(=O)N[C@@H](CCCN=C(N)N)C(=O)NCC(N)=O)NC(=O)[C@H](CC(N)=O)NC(=O)[C@H](C(C)C)NC(=O)[C@H](Cc3ccccc3)NC2=O)cc1 ([dY](Et)FVNCPRG-NH2; linker N-5 via X1) [listing 1 of 2 here]?
**A.** Ki [1]: 4.6 nM; Max Uosm [2]: 1216 mOsmol kg-1

**Q.** With CCOc1ccc(C[C@H]2NC(=O)CC3(CCC(C)CC3)SSC[C@@H](C(=O)N3CCC[C@H]3C(=O)N[C@@H](CCCN=C(N)N)C(N)=O)NC(=O)[C@H](CC(N)=O)NC(=O)[C@H](C(C)C)NC(=O)[C@H](Cc3ccccc3)NC2=O)cc1 (stereo in doubt; 3) as the compound, how does the ED300 [3] read?
**A.** 0.022 mg/kg

**Q.** For CCOc1ccc(C[C@H]2NC(=O)CC3(CCCCC3)SSC[C@@H](C(=O)N3CCC[C@H]3C(=O)N[C@@H](CCCNC(=N)N)C(N)=O)NC(=O)[C@H](CC(N)=O)NC(=O)[C@H](C(C)C)NC(=O)[C@H](Cc3ccccc3)NC2=O)cc1 ([dY](Et)FVNCPR-NH2; linker N-5 via X1), which Ki [1] is on record?
**A.** 3.6 nM

**Q.** What about the “Max Uosm” value [2] of the same compound?
**A.** 1625 mOsmol kg-1

**Q.** Which Ki [1] does the source give for CCOc1ccc(C[C@H]2NC(=O)CC3(CCC(C)CC3)SSC[C@@H](C(=O)N3CCC[C@H]3C(=O)N[C@@H](CCCN=C(N)N)C(=O)NCC(N)=O)NC(=O)[C@H](CC(N)=O)NC(=O)[C@H](C(C)C)NC(=O)[C@H](Cc3ccccc3)NC2=O)cc1 (stereo partly specified) [listing 1 of 2 here] here?
**A.** 4.3 nM

**Q.** What about the “Max Uosm” value [2] of the same compound?
**A.** 85 mOsmol kg-1

**Q.** For CCOc1ccc(C[C@@H]2NC(=O)CC3(CCCCC3)SSC[C@H](C(=O)N[C@@H](CCCN=C(N)N)C(=O)N[C@@H](CCCN=C(N)N)C(N)=O)NC(=O)[C@@H](CC(N)=O)NC(=O)[C@H](C(C)C)NC(=O)[C@@H](Cc3ccccc3)NC2=O)cc1, which Ki [1] is on record?
**A.** 4.5 nM

**Q.** And the K Bind [4]?
**A.** 4.5 nM

**Q.** And the “Max Uosm” value [2]?
**A.** 469 mOsmol kg-1

**Q.** And the ED300 [3]?
**A.** 0.0135 mg/kg

**Q.** Which “Max Uosm” value [5] does the source give for CCOc1ccc(C[C@H]2NC(=O)CC3(CCC(C)CC3)SSC[C@@H](C(=O)N3CCC[C@H]3C(=O)N[C@@H](CCCNC(=N)N)C(N)=O)NC(=O)[C@H](CC(N)=O)NC(=O)[C@H](C(C)C)NC(=O)[C@H](Cc3ccccc3)NC2=O)cc1 (stereo in doubt; 2) here?
**A.** 91 mOsmol kg-1

**Q.** For CCOc1ccc(C[C@H]2NC(=O)CC3(CCC(C)CC3)SSC[C@@H](C(=O)N3CCC[C@H]3C(=O)N[C@@H](CCCN=C(N)N)C(N)=O)NC(=O)[C@H](CC(N)=O)NC(=O)[C@H](C(C)C)NC(=O)[C@H](Cc3ccccc3)NC2=O)cc1 (stereo in doubt; 2), which ED300 [3] is on record?
**A.** 0.045 mg/kg

**Q.** With CCOc1ccc(C[C@H]2NC(=O)CC3(CCC(C)CC3)SSC[C@@H](C(=O)N3CCC[C@H]3C(=O)N[C@@H](CCCN=C(N)N)C(=O)NCC(N)=O)NC(=O)[C@H](CC(N)=O)NC(=O)[C@H](C(C)C)NC(=O)[C@H](Cc3ccccc3)NC2=O)cc1 (stereo partly specified) [listing 2 of 2 here] as the compound, how does the ED300 [3] read?
**A.** 0.025 mg/kg

**Q.** Which ED300 [3] does the source give for CCOc1ccc(C[C@H]2NC(=O)CC3(CCCCC3)SSC[C@@H](C(=O)N3CCC[C@H]3C(=O)N[C@@H](CCCN=C(N)N)C(=O)NCC(N)=O)NC(=O)[C@H](CC(N)=O)NC(=O)[C@H](C(C)C)NC(=O)[C@H](Cc3ccccc3)NC2=O)cc1 ([dY](Et)FVNCPRG-NH2; linker N-5 via X1) [listing 2 of 2 here] here?
**A.** 0.011 mg/kg

**Q.** For CCOc1ccc(C[C@@H]2NC(=O)CC3(CCC(C)CC3)SSC[C@H](C(=O)N[C@@H](CCCN=C(N)N)C(=O)N[C@@H](CCCN=C(N)N)C(N)=O)NC(=O)[C@H](CC(N)=O)NC(=O)[C@H](C(C)C)NC(=O)[C@H](Cc3ccccc3)NC2=O)cc1 (stereo partly specified), which Ki [1] is on record?
**A.** 3.9 nM

**Q.** And the K Bind [4]?
**A.** 4.2 nM

**Q.** And the “Max Uosm” value [2]?
**A.** 103 mOsmol kg-1

**Q.** What about the ED300 [3] of the same compound?
**A.** 0.046 mg/kg

**Q.** With CCOc1ccc(C[C@H]2NC(=O)CC3(CCC(C)CC3)SSC[C@@H](C(=O)N3CCC[C@H]3C(=O)N[C@@H](CCCNC(=N)N)C(N)=O)NC(=O)[C@H](CC(N)=O)NC(=O)[C@H](C(C)C)NC(=O)[C@H](Cc3ccccc3)NC2=O)cc1 (stereo in doubt; 3) as the compound, how does the “Max Uosm” value [2] read?
**A.** 613 mOsmol kg-1

**Q.** For CCOc1ccc(C[C@H]2NC(=O)CC3(CCCCC3)SSC[C@@H](C(=O)N3CCC[C@H]3C(=O)N[C@@H](CCCN=C(N)N)C(N)=O)NC(=O)[C@H](CC(N)=O)NC(=O)[C@H](C(C)C)NC(=O)[C@H](Cc3ccccc3)NC2=O)cc1 ([dY](Et)FVNCPR-NH2; linker N-5 via X1), which ED300 [3] is on record?
**A.** 0.015 mg/kg
